The source made the active and inactive calls.
Key:
Mus musculus [1] = assay: Anticonvulsant activity in ip dosed Swiss albino mouse assessed as minimum drug concentration required for inhibition of maximal electroshock-induced seizure in half or more of mouse after 0.5 hrs by MES test; assay type: functional
Outline: (§1)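 Male Swiss albino mice (18–25 g) received compound i.p. at 30, 100 and 300 mg/kg. MES seizures were induced after 0.5 and 4 h, with a drop of 0.9% saline placed in the eye before the electrodes went on. Protection meant abolition of the hind-limb tonic extensor component. The tabulated value is the minimum dose protecting half or more of the mice.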

Mus musculus [2] = assay: Toxicity to Swiss albino mouse assessed as occurrence of myoclonic jerks at 300 mg/kg, ip after 0.5 hrs; assay type: organism-based; design: dose 300 mg/kg, route intraperitoneal; conditions: in vivo
Mus musculus [3] = assay: Neurotoxicity in Swiss albino mouse at 300 mg/kg, ip after 0.5 hrs by rotarod test; assay type: toxicity, organism-based; design: dose 300 mg/kg, route intraperitoneal; conditions: in vivo
Outline: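 Male Swiss albino mice (18-25 g) received the compound i.p. at 30, 100 or 300 mg/kg and were tested on the rotarod 0.5 and 4 h later. Mice were pre-checked, and any that fell off within 30 s were excluded. Neurotoxicity was scored as falling off the rod. The value is the minimum dose affecting half or more of the mice.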

Mus musculus [4] = assay: Anticonvulsant activity in ip dosed Swiss albino mouse assessed as minimum drug concentration required for inhibition of pentylenetetrazole-induced seizures in half or more of mouse after 4 hrs by scPTZ test; assay type: functional
Outline: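 Male Swiss albino mice (18–25 g) were dosed i.p. at 30, 100 and 300 mg/kg, examined at 0.5 and 4 h. PTZ 85 mg/kg (CD97) was given and the animals were […]. Protection meant absence of any threshold convulsion, i.e. clonic spasm lasting at least 5 s. The value is the minimum dose active in half or more of the mice.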

Mus musculus [5] = assay: Anticonvulsant activity against maximal electroshock-induced seizures in Swiss albino mouse at 300 mg/kg, ip after 4 hrs by MES test; assay type: functional, organism-based; design: dose 300 mg/kg; outline: as §1
Mus musculus [6] = assay: Neurotoxicity in ip dosed Swiss albino mouse assessed as minimum drug concentration required for falling off the rotarod by half or more of mouse after 4 hrs by rotarod test; assay type: toxicity, organism-based; conditions: in vivo
Outline: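 Rotarod test in male Swiss albino mice (18–25 g) after i.p. dosing at 30, 100 and 300 mg/kg, read at 0.5 and 4 h. Mice falling within 30 s in a pre-check were excluded. Neurotoxicity was scored as the minimum dose at which half or more of the mice fell off the rod.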

With C/C(=N\NC(=O)Nc1nc2c(ccc3ccccc32)s1)c1ccc(C)cc1 the Activity (Mus musculus [1]) was 300 mg/kg, the Activity (Mus musculus [2]) was “Toxic” and the Activity (Mus musculus [3]) was “Non-toxic”. For the same compound, the Activity (Mus musculus [4]) was 300 mg/kg, the Activity (Mus musculus [5]) was “inactive” and the Activity (Mus musculus [6]) was 300 mg/kg.
